From ChEMBL document CHEMBL4130411, “Arylthiazole antibiotics targeting intracellular methicillin-resistant Staphylococcus aureus (MRSA) that interfere with bacterial cell wall synthesis” (Eur J Med Chem, 2017)
Converted amounts (≈) assume the structure as drawn. The source made the active and inactive calls. The calls are words filed in the database; no cut-off is given here.

Columns and labels:
Staphylococcus aureus [1] = assay: Antibacterial activity against methicillin-resistant Staphylococcus aureus USA300 NRS384 after 20 hrs by broth microdilution assay; assay type: functional; conditions: USA300 NRS384, 20 h
Staphylococcus aureus [2] = assay: Antibacterial activity against vancomycin-resistant Staphylococcus aureus isolate 4 after 20 hrs by broth microdilution assay; assay type: functional; conditions: isolate 4, 20 h
Staphylococcus aureus [3] = assay: Antibacterial activity against vancomycin-resistant Staphylococcus aureus isolate 10 after 20 hrs by broth microdilution assay; assay type: functional; conditions: isolate 10, 20 h
Staphylococcus aureus [4] = assay: Bactericidal activity against Staphylococcus aureus RN4220 NRS107 incubated for 20 hrs followed by replating on tryptic soy agar plates and further incubated for 18 hrs by broth microdilution assay; assay type: functional
Staphylococcus aureus [5] = assay: Bactericidal activity against methicillin-resistant Staphylococcus aureus NRS123 (USA400) incubated for 20 hrs followed by replating on tryptic soy agar plates and further incubated for 18 hrs by broth microdilution assay; assay type: functional
Staphylococcus aureus [6] = assay: Bactericidal activity against methicillin-resistant Staphylococcus aureus USA100 NRS382 incubated for 20 hrs followed by replating on tryptic soy agar plates and further incubated for 18 hrs by broth microdilution assay; assay type: functional
Staphylococcus aureus [7] = assay: Bactericidal activity against methicillin-resistant Staphylococcus aureus USA200 NRS383 incubated for 20 hrs followed by replating on tryptic soy agar plates and further incubated for 18 hrs by broth microdilution assay; assay type: functional
Staphylococcus aureus [8] = assay: Bactericidal activity against methicillin-resistant Staphylococcus aureus USA300 NRS384 incubated for 20 hrs followed by replating on tryptic soy agar plates and further incubated for 18 hrs by broth microdilution assay; assay type: functional
Staphylococcus aureus [9] = assay: Bactericidal activity against vancomycin-resistant Staphylococcus aureus isolate 4 incubated for 20 hrs followed by replating on tryptic soy agar plates and further incubated for 18 hrs by broth microdilution assay; assay type: functional
Staphylococcus aureus [10] = assay: Bactericidal activity against vancomycin-resistant Staphylococcus aureus isolate 10 incubated for 20 hrs followed by replating on tryptic soy agar plates and further incubated for 18 hrs by broth microdilution assay; assay type: functional
How it was run: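 From MIC wells without visible growth, an aliquot was spotted onto Tryptic soy agar and incubated at 37 °C for at least 18 h; MBC = lowest concentration inhibiting 99.9% of bacterial growth.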

Staphylococcus aureus [11] = assay: Bactericidal activity against methicillin-resistant Staphylococcus aureus NRS123 (USA400) assessed as time required for complete bacterial elimination by time-kill assay; assay type: functional
HaCaT = assay: Cytotoxicity against human HaCaT cells assessed as reduction in cell viability up to 32 ug/ml after 2 hrs by MTS assay; assay type: cell-based
How it was run: (§1)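 Cells were HaCaT keratinocytes or J774 murine macrophages, grown in DMEM with 10% FBS at 37 °C, 5% CO2. They were exposed in triplicate to 8, 16, 32 and 64 µg/mL for 2 h, with DMSO-matched controls. MTS was then added for 4 h and absorbance read at 490 nm. Viability is expressed as % of DMSO-treated cells, mean ± SD.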

J774 = assay: Cytotoxicity against mouse J774 cells assessed as reduction in cell viability up to 16 ug/ml after 2 hrs by MTS assay; assay type: cell-based; conditions: j774, 2 h; how it was run: as §1
Staphylococcus aureus [12] = assay: Antibacterial activity against methicillin-resistant Staphylococcus aureus NRS123 (USA400) infected in mouse J774 cells assessed as reduction in bacterial colony forming units at 16 ug/ml after 4 hrs; assay type: functional, organism-based
How it was run: (§2)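 J774 macrophages in DMEM + 10% FBS, 37 °C, 5% CO2, infected with USA400 at MOI ~100:1; after 1 h, gentamicin (50 µg/mL) wash; agent at 16 µg/mL in triplicate; at time point, gentamicin wash, lysis in 0.1% Triton X-100, serial dilution, TSA plating 18-22 h at 37 °C; % CFU/mL reduction versus untreated; t-test.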

Staphylococcus aureus [13] = assay: Antibacterial activity against methicillin-resistant Staphylococcus aureus NRS123 (USA400) infected in mouse J774 cells assessed as reduction in bacterial colony forming units at 16 ug/ml after 24 hrs relative to control; assay type: functional; design: scale not given: the % may be the effect or the level left; how it was run: as §2
Staphylococcus aureus [14] = assay: Antibacterial activity against methicillin-resistant Staphylococcus aureus USA300 NRS384 infected in Caenorhabditis elegans AU37 assessed as reduction in bacterial burden at 20 ug/ml after 18 hrs by microscopic analysis; assay type: functional; design: scale not given: the % may be the effect or the level left
Staphylococcus aureus [15] = assay: Inhibition of cell wall synthesis in Staphylococcus aureus RN4220 NRS107 assessed as UDP-N-acetylmuramyl pentapeptide formation at 10 times MIC incubated for 30 mins by HPLC-MS analysis; assay type: functional, organism-based
Bacillus subtilis [16] = assay: Inhibition of cell wall biosynthesis in Bacillus subtilis assessed as induction of small bulges formation at 3.5 ug/ml incubated for 2 hrs in presence of osmotic stabilising agent MSM by FM-4-64 staining based assay; assay type: functional, organism-based
How it was run: (§3)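 B. subtilis grown in LB at 37 °C to OD600 ~0.2, then treated with or without the osmotic stabiliser MSM for 2 h; stained with FM 4-64 (1 µg/mL, membranes), DAPI (1 µg/mL, DNA) and SYTOX Green (1 µg/mL, lysis); imaged by deconvolution fluorescence microscopy.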

Bacillus subtilis [17] = assay: Inhibition of cell wall biosynthesis in Bacillus subtilis assessed as induction of formation of misshapen cells at 3.5 ug/ml incubated for 2 hrs in presence of osmotic stabilising agent MSM by FM-4-64 staining based assay; assay type: functional, organism-based; how it was run: as §3
Staphylococcus aureus [18] = assay: Selectivity ratio of MBC99.9 for Staphylococcus aureus RN4220 NRS107 to MIC for Staphylococcus aureus RN4220 NRS107; assay type: functional
Staphylococcus aureus [19] = assay: Selectivity ratio of MBC99.9 for methicillin-resistant Staphylococcus aureus NRS123 (USA400) to MIC for methicillin-resistant Staphylococcus aureus NRS123 (USA400); assay type: functional
Staphylococcus aureus [20] = assay: Selectivity ratio of MBC99.9 for methicillin-resistant Staphylococcus aureus USA100 NRS382 to MIC for methicillin-resistant Staphylococcus aureus USA100 NRS382; assay type: functional
Staphylococcus aureus [21] = assay: Selectivity ratio of MBC99.9 for methicillin-resistant Staphylococcus aureus USA200 NRS383 to MIC for methicillin-resistant Staphylococcus aureus USA200 NRS383; assay type: functional
Staphylococcus aureus [22] = assay: Selectivity ratio of MBC99.9 for methicillin-resistant Staphylococcus aureus USA300 NRS384 to MIC for methicillin-resistant Staphylococcus aureus USA300 NRS384; assay type: functional
[23] = Half life in human liver microsomes in presence of NADPH by LC-MS/MS analysis; assay type: ADME, microsome; conditions: microsomes
How it was run: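 Human liver microsomal protein was incubated in duplicate at 37 °C in 100 mM potassium phosphate, 2 mM NADPH, 3 mM MgCl2, pH 7.4. Samples were taken at 0, 10, 20, 40 and 60 min and stopped with ice-cold methanol containing an internal standard. Half-life was derived from depletion. CLint = ln(2)/(T1/2 × microsomal protein concentration).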

[24] = Half life in human liver microsomes in absence of NADPH by LC-MS/MS analysis; assay type: ADME, microsome
How it was run: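 Human liver microsomes were incubated in duplicate at 37 °C in 100 mM potassium phosphate with 3 mM MgCl2, pH 7.4, without NADPH to detect NADPH-free degradation. Aliquots were taken at 0, 10, 20, 40 and 60 min and quenched in ice-cold methanol containing an internal standard, then held at least 10 min at -20 °C before water was added. Half-life was taken from compound depletion.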

[25] = Selectivity ratio of cytotoxicity against human HaCaT cells to MIC for Staphylococcus aureus RN4220 NRS107; assay type: toxicity, cell-based
[26] = Selectivity ratio of cytotoxicity against human HaCaT cells to MIC for methicillin-resistant Staphylococcus aureus NRS123 (USA400); assay type: toxicity, cell-based
[27] = Selectivity ratio of cytotoxicity against human HaCaT cells to MIC for methicillin-resistant Staphylococcus aureus USA100 NRS382; assay type: toxicity, cell-based
[28] = Selectivity ratio of cytotoxicity against human HaCaT cells to MIC for methicillin-resistant Staphylococcus aureus USA200 NRS383; assay type: toxicity, cell-based
[29] = Selectivity ratio of cytotoxicity against human HaCaT cells to MIC for methicillin-resistant Staphylococcus aureus USA300 NRS384; assay type: toxicity, cell-based
Staphylococcus aureus [30] = assay: Antibacterial activity against methicillin-resistant Staphylococcus aureus USA300 NRS384 infected in Caenorhabditis elegans AU37 assessed as reduction in bacterial burden at 20 ug/ml after 18 hrs by microscopic analysis relative to vancomycin; assay type: functional
Staphylococcus aureus [31] = assay: Potentiation of vancomycin-induced antibacterial activity against vancomycin-resistant Staphylococcus aureus isolate 10 assessed as vancomycin MIC after 20 to 22 hrs by broth microdilution assay (reference value: […]); assay type: functional
Staphylococcus aureus [32] = assay: Potentiation of vancomycin-induced antibacterial activity against vancomycin-resistant Staphylococcus aureus isolate 10 assessed as reduction in vancomycin MIC after 20 to 22 hrs by broth microdilution assay relative to vancomycin alone; assay type: functional
Bacillus subtilis [33] = assay: Inhibition of cell wall biosynthesis in Bacillus subtilis at 4 times MIC incubated for 2 hrs by SYTOX Green staining-based assay

Structure (SMILES): Cc1nc(-c2ccc3ccccc3c2)sc1-c1cnc(NC(=N)N)s1
- MIC (Staphylococcus aureus [1]): 4 µg/mL (≈ 10.9 µM)
- MIC (Staphylococcus aureus [2]): 4 µg/mL (≈ 10.9 µM)
- MIC (Staphylococcus aureus [3]): 4 µg/mL (≈ 10.9 µM)
- MBC (Staphylococcus aureus [4]): 4 µg/mL (≈ 10.9 µM)
- MBC (Staphylococcus aureus [5]): 4 µg/mL (≈ 10.9 µM)
- MBC (Staphylococcus aureus [6]): 2 µg/mL (≈ 5.47 µM)
- MBC (Staphylococcus aureus [7]): 2 µg/mL (≈ 5.47 µM)
- MBC (Staphylococcus aureus [8]): 4 µg/mL (≈ 10.9 µM)
- MBC (Staphylococcus aureus [9]): 4 µg/mL (≈ 10.9 µM)
- MBC (Staphylococcus aureus [10]): 4 µg/mL (≈ 10.9 µM)
- Time (Staphylococcus aureus [11]): <=4 hr
- Activity (HaCaT): Non-Toxic
- Activity (J774): Non-Toxic
- Activity (Staphylococcus aureus [12]): inactive
- Activity (Staphylococcus aureus [13]): 81%
- Activity (Staphylococcus aureus [14]): 30%
- inhibition (Staphylococcus aureus [15]): Active
- inhibition (Bacillus subtilis [16]): Active
- inhibition (Bacillus subtilis [17]): Active
- selectivity ratio (Staphylococcus aureus [18]): 2
- selectivity ratio (Staphylococcus aureus [19]): 2
- selectivity ratio (Staphylococcus aureus [20]): 2
- selectivity ratio (Staphylococcus aureus [21]): 1
- selectivity ratio (Staphylococcus aureus [22]): 1
- t1/2 [23]: 2.23 h
- t1/2 [24]: > 4 h
- selectivity ratio [25]: 4 to 16
- selectivity ratio [26]: 4 to 16
- selectivity ratio [27]: 4 to 16
- selectivity ratio [28]: 4 to 16
- selectivity ratio [29]: 4 to 16
- fold change (FC) (Staphylococcus aureus [30]): 3
- MIC (Staphylococcus aureus [31]): 1 µg/mL
- fold change (FC) (Staphylococcus aureus [32]): 512
- inhibition (Bacillus subtilis [33]): Active
